According to ChEMBL document CHEMBL3632599, “2-((Benzimidazol-2-yl)thio)-1-arylethan-1-ones: Synthesis, crystal study and cancer stem cells CD133 targeting potential” (Eur J Med Chem, 2015):
The source made the active and inactive calls. No cut-off for these calls is given here.

Columns and labels:
HT-29 [1] = test: Cytotoxicity against human HT-29 cells assessed as growth inhibition after 48 hrs by WST-1 assay; format: functional, cell-based; conditions: HT-29, 48 h
In short: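 HT-29 human colon cancer cells kept in RPMI 1640 with 10% FBS, penicillin, streptomycin and 2 mmol/L L-glutamine. Seeded at 0.4*10⁴/well, left overnight, then medium replaced with fresh medium holding the test concentrations for 48 h. WST-1 added, 4 h at 37 °C, formazan read at 450 nm. IC₅₀ taken relative to untreated controls; mean ± SD of three separate experiments.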

HT-29 [2] = test: Inhibition of cell surface expression of CD133 in human HT-29 cells at 10 uM by flow cytometric analysis relative to control; format: functional
In short: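 HT-29 cells exposed to compound at 10 µM, then harvested, washed and stained with APC-conjugated anti-CD133 monoclonal antibody. Analysed by flow cytometry (BD LSR II), with debris and cell clusters excluded by forward- and side-scatter gating. Reported as % inhibition of […] relative to untreated cells; mean ± SD of three separate experiments.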

| SMILES | IC50 (HT-29 [1]) [µM] | inhibition at 10 µM (HT-29 [2]) [%] | inhibition (HT-29 [2]) |
| --- | --- | --- | --- |
| COc1ccccc1C(=O)CSc1nc2ccccc2[nH]1 | 36.1 | 34.9 |  |
| COc1ccc(C(=O)CSc2nc3ccccc3[nH]2)cc1O | 33 | 49.7 |  |
| O=C(CSc1nc2ccccc2[nH]1)c1ccc(Br)cc1 | 43 |  | inactive |
| O=C(CSc1nc2ccccc2[nH]1)c1cccs1 | 23.9 | 55.6 |  |
| O=C(CSc1nc2ccccc2[nH]1)c1ccc([N+](=O)[O-])cc1 | 57 |  | inactive |
| Cc1ccc(C(=O)CSc2nc3ccccc3[nH]2)cc1 | 34.5 | 40 |  |
| COc1ccc(C(=O)CSc2nc3ccccc3[nH]2)cc1OC | 19.1 | 52.6 |  |
| O=C(CSc1nc2ccccc2[nH]1)c1ccco1 | 24.6 | 56.8 |  |
| CCOc1ccc(C(=O)CSc2nc3ccccc3[nH]2)cc1 | > 100 | 55.1 |  |
| O=c1[nH]cc(F)c(=O)[nH]1 [FLUOROURACIL] | 15.8 |  |  |
| O=C(CSc1nc2ccccc2[nH]1)c1ccc(O)cc1 | 19.2 |  | inactive |
| O=C(CSc1nc2ccccc2[nH]1)c1ccccc1 | 38.5 |  | inactive |
| O=C(CSc1nc2ccccc2[nH]1)c1ccc2c(c1)OCO2 | 36.8 | 51.2 |  |
| COc1ccc(C(=O)CSc2nc3ccccc3[nH]2)c(OC)c1OC | 18.8 | 50.1 |  |
| COc1ccc(C(=O)CSc2nc3ccccc3[nH]2)cc1 | 25.2 | 52.5 |  |
| O=C(CSc1nc2ccccc2[nH]1)c1ccc(F)cc1 | 78.7 |  | inactive |
